A3G deaminase: APOBEC3G DNA deaminase inhibitors, primary screen, biochemical, fluorescence, single-stranded DNA substrate, uHTS. recombinant A3G, ssDNA deamination FAM/TAMRA fluorescence. 0.28% of 330,000 active. inhibition, % at 20 µM;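 active = inhibition of at least 40% at 20 µM, with no more than 30% in the related APOBEC3A deaminase screen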
Target sequence (Q9HC16 whole entry, looked up): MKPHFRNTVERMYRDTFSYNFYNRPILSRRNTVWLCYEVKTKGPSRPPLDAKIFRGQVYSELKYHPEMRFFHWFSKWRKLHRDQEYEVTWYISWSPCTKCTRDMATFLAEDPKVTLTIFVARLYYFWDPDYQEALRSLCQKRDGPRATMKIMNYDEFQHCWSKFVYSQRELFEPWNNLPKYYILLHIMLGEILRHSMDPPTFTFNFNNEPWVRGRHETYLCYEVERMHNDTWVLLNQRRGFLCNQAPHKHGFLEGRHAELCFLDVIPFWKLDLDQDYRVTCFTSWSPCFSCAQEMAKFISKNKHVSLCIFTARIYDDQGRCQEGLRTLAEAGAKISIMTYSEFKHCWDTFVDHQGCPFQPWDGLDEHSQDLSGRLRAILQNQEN
ASAP1 inh: inhibitors of human ASAP1 ArfGAP activity, primary screen, biochemical, fluorescence polarization | inhibition, % at 16.5 µM | AID 624377, 2012 | ASAP1-stimulated ARF1 GTP hydrolysis, GDP FP detection | 0.19% of 360,000 active | Arf-GAP with SH3 domain, ANK repeat and PH domain-containing protein 1 (Homo sapiens), …; in the data active = inhibition above about 25%
Statin myotox sup: suppressors of statin myotoxicity in C2C12 myotubes, primary screen, cell-based, single point, plate reader | C2C12 myotubes + simvastatin, ATP luminescence, 48 h; scaled: DMSO 0, geranylgeraniol control 100 | rescue of ATP level, % at 7.49 µM | 0.78% of 330,000 active | AID 602340, 2012;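 active = mean ATP rescue above about 67%, or every replicate alone reaching that limit, limit read from the data, passing the limit was not always enough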;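 also: myotubes were challenged with 10 µM simvastatin during compound exposure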
APOBEC3A inh: APOBEC3A ssDNA deaminase inhibitors, primary screen, selectivity assay for APOBEC3G inhibitor project, biochemical, FAM/TAMRA oligo cleavage fluorescence; inhibition, % at 20 µM; DNA dC->dU-editing enzyme APOBEC-3A (Homo sapiens), P31941; AID 493011, 2011; 0.41% of 330,000 active; recombinant A3A, FAM/TAMRA ssDNA deamination fluorescence;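 active = at least 40% inhibition at 20 µM here, with at most 30% in a related deaminase screen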
Mot1-301 SUMO: yeast Mot1-301 growth rescue at high temperature, primary screen, SUMOylation pathway inhibitor project, S. cerevisiae, ATP luminescence, 38.5C. S. cerevisiae Mot1-301 growth rescue; percent above DMSO median, 100 means doubled. growth rescue, % at 18.8 µM. 1% of 320,000 active. AID 2716, 2010;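 active = every valid replicate shows activation above 250% relative to neutral control wells; inactive = the rest, any valid replicate at or below 250%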
ARFGAP1 inh: inhibitors of rat ARFGAP1 GAP activity, primary screen, biochemical, fluorescence polarization, GDP tracer; 0.26% of 360,000 active; ADP-ribosylation factor GTPase-activating protein 1 (Rattus norvegicus), Q62848; inhibition, % at 16.5 µM; Arfgap1-stimulated ARF1 GTP hydrolysis, GDP FP detection;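 active = inhibition above a per-plate limit, mean inhibition of low control wells plus 3 SD, cut at about 25% in these data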
Target sequence (Q62848 1-136 limits assumed): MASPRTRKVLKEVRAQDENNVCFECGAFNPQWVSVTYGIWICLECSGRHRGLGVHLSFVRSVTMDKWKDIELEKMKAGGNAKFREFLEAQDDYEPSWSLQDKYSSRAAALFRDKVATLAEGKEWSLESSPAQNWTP
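Material: rat Arfgap1 GAP domain (His6, aa 1-136), purified enzyme. Also added: human ARF1(Δ1-17)-GTP substrate. Compound dosing: 16.5 µM single point, 1.26% DMSO. Timing: enzyme reaction 120 min at 25 °C after 20 min preincubation. Signal: GDP detection by fluorescence polarization. Read-out basis: percent inhibition of GAP-stimulated GDP formation, scaled between DMSO and no-Arfgap1 medians.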
ASAP1 GAP conf: ASAP1 GAP activity inhibitors, confirmation, biochemical, fluorescence polarization, human, triplicate; shares compounds with ASAP1 inh; ASAP1-stimulated Arf1 GTPase, GDP fluorescence polarization; inhibition, % at 16.5 µM; 37% of 620 active;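 active = mean inhibition over triplicates exceeds the hit threshold derived for the earlier primary screening run, cut at about 25% in these data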
A number is an active result; n = inactive; x = no result shown. The list is not random: actives were taken first. Their share in the collection is about 2.1%.

SMILES	A3G deaminase	ASAP1 inh	Statin myotox sup	APOBEC3A inh	Mot1-301 SUMO	ARFGAP1 inh	ASAP1 GAP conf
O=C(NCC1CCCO1)c1nn2c(C(F)(F)F)cc(-c3ccco3)nc2c1Cl (centres undefined)	n	n	n	n	n	n	x
CCOC(=O)CSc1nc2sc(C)c(C)c2c(=O)n1C	n	n	n	n	n	n	x
O=C(N[C@@H]1CC[C@@H](CCNS(=O)(=O)Cc2ccccc2)O[C@@H]1CO)c1cnccn1	x	x	n	x	x	x	x
Oc1cccc(Nc2nc(-c3ccccc3)nc3ccccc23)c1	n	27	n	n	n	n	28
CC(C)=CCn1c2ccc(NC(=O)Nc3cccnc3)cc2c(=O)n1C	x	24.8	n	x	x	n	n
COc1ccc(OCc2cc(C(=O)NC3CCOCC3)no2)c2ccccc12	n	29.9	x	n	n	n	n
O=C(Nc1cccc(F)c1)c1ccc(-c2ccccc2C(F)(F)F)o1	x	n	x	x	x	n	x
COc1cccc(NC(=O)C2(C)CCN2Cc2ccc(OC)c3ccccc23)c1 (centres undefined)	x	28.7	n	x	x	n	n
CC(=O)Nc1ccc(N2C(=O)CSC2c2c(F)cccc2Cl)cc1 (centres undefined)	n	27.1	n	n	x	n	n
Cc1ccc(S(=O)(=O)N2CCN(C(=O)Cc3ccc(S(=O)(=O)N4CCOCC4)s3)CC2)cc1	n	n	n	n	n	n	x
O=C(C[C@H]1CC[C@H](NC(=O)c2cccnc2)[C@H](CO)O1)NCCN1CCCCC1	x	x	n	x	x	x	x
Cc1ccc(S(=O)(=O)c2c(N)n(CCC(C)C)c3nc4ccccc4nc23)cc1	n	25	n	n	n	n	n
Nc1ccc2nc(-c3cccnc3)[nH]c2c1	n	n	x	n	n	n	x
Cc1nn(C)cc1NC(=O)C[C@@H]1CC[C@@H]2[C@@H](COc3ccc(NC(=O)Nc4cccc(Cl)c4)cc3C(=O)N2C)O1	x	x	n	x	x	x	x
Cn1c(N)c(C(C[N+](=O)[O-])c2ccccc2Cl)c(=O)n(C)c1=O (centres undefined)	n	56.2	x	n	n	n	n
CO[C@@H]1CN(C)C(=O)c2ccc(NS(C)(=O)=O)cc2OC[C@H](C)N(C(=O)c2ccc3c(c2)OCO3)C[C@H]1C	x	x	n	x	x	x	x
CC1=NC(=O)C(N=Nc2ccccc2)N1c1ccccc1 (centres undefined)	n	n	n	n	x	n	x
Cc1ccc(S(=O)(=O)N(CC(=O)N2CCN(c3ccccc3F)CC2)C2CCCCC2)cc1	n	n	n	n	n	n	x
CN(C)C(=O)c1ccc(-c2ccc3c(c2)[C@@H]2[C@@H](CCN2C(=O)c2ccccn2)[C@@H](CO)N3C)cc1	x	x	n	x	x	x	x
C[C@H](CO)N1C[C@H](C)[C@H](CN(C)Cc2ccc(-c3ccccc3)cc2)Oc2ccc(NS(C)(=O)=O)cc2CC1=O	x	x	n	x	x	x	x
COc1cccc(-c2ccc3n(c2=O)C[C@H]2[C@H](CO)[C@@H](C(=O)N(C)C)[C@@H]3N2CC2CC2)c1	x	x	n	x	x	x	x
Cc1ccc(S(=O)(=O)Nc2ccc(NC(=O)c3cccs3)cc2)cc1	n	24.7	x	n	n	n	n
Cc1nc2c3ccccc3nc(SCC(=O)c3ccc(Cl)cc3)n2n1	n	n	n	n	n	n	x
CC(C)Cc1nnc(NC(=O)c2cccc(S(=O)(=O)N3CCN(C)CC3)c2)s1	n	n	n	n	n	n	x
N#C[C@@H]1[C@H](c2ccc(C3=CCCCC3)cc2)[C@H](CO)N1C(=O)CN1CCOCC1	x	x	n	x	x	x	x
SMILES	A3G deaminase	ASAP1 inh	Statin myotox sup	APOBEC3A inh	Mot1-301 SUMO	ARFGAP1 inh	ASAP1 GAP conf
COc1cccc(C#Cc2cnc3c(c2)C(=O)N([C@H](C)CO)C[C@@H](C)[C@@H](CN(C)C(=O)C2CCOCC2)O3)c1	x	x	n	x	x	x	x
C/C=C(/C)C(=O)Nc1cccc(C2=NOC3(C2)C[C@@H](C(N)=O)N(C(=O)[C@H]2CCC(=O)N2)C3)c1 (some centres undefined)	n	n	n	n	n	n	x
O=C1c2ccccc2C(=O)N1Cc1nc2ccccc2c(=O)n1CCCn1ccnc1	x	n	x	x	x	n	x
COC(=O)c1cccc(Nc2nc(-c3ccncc3)nc3ccccc23)c1	n	28	n	n	n	n	57
COc1ccccc1Oc1cc(F)nc(N)n1	n	25.8	n	n	n	n	n
O=C1C(O)=C(O)C(=O)c2ccccc21	n	29.8	n	n	n	n	n
CCOC(=O)c1c(NC(=O)C2CCCO2)sc(C(N)=O)c1C (centres undefined)	n	n	n	n	n	n	x
C=CCn1c(CCCNC(=O)C(C)(C)C)nc2ccccc21	n	n	n	n	n	n	x
CCOC(=O)C1CCN(C(=O)COc2ccc(S(=O)(=O)N3CCOCC3)cc2)CC1	n	n	n	n	n	n	x
C[C@H]1CN([C@@H](C)CO)C(=O)c2cc(C3=CCCC3)cnc2O[C@@H]1CN(C)C(=O)C1CC1	x	x	n	x	x	x	x
COc1ccc(C(=O)Nc2ccc3c(c2)C(=O)N(C)C[C@H](OC)[C@H](C)CN[C@@H](C)CO3)cc1	x	x	n	x	x	x	x
CC(=O)N(C)c1ccc(NC(=O)Nc2ccc(C)c(C)c2)cc1	n	26.6	x	n	n	n	n
Cc1ccc(SCC(=O)NC2CC2)cc1	n	26.5	n	n	n	n	n
Cc1noc(C)c1S(=O)(=O)Nc1ccc2c(c1)CC(=O)N([C@@H](C)CO)C[C@H](C)[C@H](CN(C)Cc1ccncc1)O2	x	x	n	x	x	x	x
COc1ccc(Br)cc1C(=O)NC(=S)Nc1ccc(CN2CCOCC2)cc1	n	27.2	n	n	n	n	n
O=C(Nc1cccc(-c2csc(Nc3ccc(Cl)cc3)n2)c1)c1ccccc1	n	26.2	n	n	n	n	26.1
Cc1ccc2nc(SCC(=O)Nc3ccc(F)cc3F)[nH]c2c1	n	27	n	n	n	n	n
CCOC(=O)Nc1ccc2c(c1)C(=NNC(N)=S)c1ccccc1-2	x	26.8	n	x	x	n	n
O=C(N/N=C/c1ccc(Br)s1)c1ccc([N+](=O)[O-])cc1	n	36	n	n	n	n	97
CC(Oc1ccc(Cl)cc1Cl)c1nc(-c2ccc(NC(=O)c3ccncc3)cc2)no1 (centres undefined)	n	25	n	n	n	n	n

Source: PubChem
